# Measured values reported in ChEMBL document CHEMBL3792330, “Designed Glycopeptidomimetics Disrupt Protein-Protein Interactions Mediating Amyloid β-Peptide Aggregation and Restore Neuroblastoma Cell Viability” (J Med Chem, 2016).
# The source made the active and inactive calls. No cut-off for these calls is given here. *1 amine or outer side, *2 acyl side, *3 side chain or, on linkers, in order; H or OH if unused. Where a SMILES comes first, the peptide text is derived from it. [ ]: non-standard residue; d: D form. X1 = O=C(CCOC[C@H]1O[C@@H](OCCCN[*:1])[C@H](O)[C@@H](O)[C@@H]1O)[*:2]
# Assays:
# [1] = target: Amyloid-beta precursor protein (Homo sapiens) (UniProt P05067); experiment: Inhibition of amyloid beta (1 to 42) (unknown origin) fibril formation assessed as decrease in fluorescence plateau at compound/protein ratio of 1/1 after 42 hrs by ThT fluorescence assay relative to control
# Method in brief: (§1)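 Aβ1-42 (1 mM in 1% ammonia, diluted in buffer) added to a final 10 μM into 40 μM ThT in 10 mM Tris-HCl, 100 mM NaCl pH 7.4, with compound at 100, 50, 10 or 1 μM (0.5% DMSO), at room temperature. Ex/em 440/485 nm read for 42 h, in duplicate or triplicate, 2–4 runs. t1/2 and plateau F expressed relative to Aβ alone.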
# [2] = target: Amyloid-beta precursor protein (Homo sapiens) (UniProt P05067); experiment: Inhibition of amyloid beta (1 to 42) (unknown origin) fibril formation assessed as extension of aggregation half life at compound/protein ratio of 1/1 after 42 hrs by ThT fluorescence assay relative to control; design: Activity: scale not given: the % may be the effect or the level left; method in brief: as §1
# [3] = target: Amyloid-beta precursor protein (Homo sapiens) (UniProt P05067); experiment: Inhibition of amyloid beta (1 to 42) (unknown origin) fibril formation assessed as extension of aggregation half life at compound/protein ratio of 10/1 after 42 hrs by ThT fluorescence assay relative to control; design: Activity: scale not given: the % may be the effect or the level left; method in brief: as §1
# [4] = target: Amyloid-beta precursor protein (Homo sapiens) (UniProt P05067); experiment: Inhibition of amyloid beta (1 to 42) (unknown origin) fibril formation assessed as decrease in fluorescence plateau at compound/protein ratio of 10/1 after 42 hrs by ThT fluorescence assay relative to control; settings: concentration not given here; method in brief: as §1
# [5] = target: Amyloid-beta precursor protein (Homo sapiens) (UniProt P05067); experiment: Inhibition of amyloid beta (1 to 42) (unknown origin) fibril formation assessed as extension of aggregation half life at compound/protein ratio of 0.1/1 after 42 hrs by ThT fluorescence assay relative to control; design: Activity: scale not given: the % may be the effect or the level left; method in brief: as §1
# [6] = target: Amyloid-beta precursor protein (Homo sapiens) (UniProt P05067); experiment: Inhibition of amyloid beta (1 to 42) (unknown origin) fibril formation assessed as decrease in fluorescence plateau at compound/protein ratio of 0.1/1 after 42 hrs by ThT fluorescence assay relative to control; settings: concentration not given here; method in brief: as §1
# [7] = target: Amyloid-beta precursor protein (Homo sapiens) (UniProt P05067); experiment: Binding affinity to synthetic 15N,13C-labelled recombinant amyloid beta (1 to 42) (unknown origin) assessed as negative nuclear overhauser effect at 0.4 mM after 2.5 weeks by 1D 1H water LOGSY method
# Method in brief: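 WaterLOGSY at 5 °C in 50 mM sodium phosphate pH 7.4 with 10% D2O, synthetic Aβ1-42. Ligand at 0.4 mM. Selective water inversion with a 20 ms Gaussian pulse, 0.5 s mixing, 2 s recycle delay, 1200 scans (about 1 h), 500 MHz cryoprobe.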
# [8] = target: Amyloid-beta precursor protein (Homo sapiens) (UniProt P05067); experiment: Binding affinity to synthetic 15N,13C-labelled recombinant amyloid beta (1 to 42) (unknown origin) at 0.4 mM after 2.5 weeks by saturation transfer difference method
# Method in brief: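 1D 1H STD at 5 °C in 50 mM sodium phosphate pH 7.4 with 10% D2O. Cascade of 50 ms Gaussian pulses (B1 0.1 kHz, 3 s total) applied alternately on-resonance at −0.7 ppm and off-resonance at +30 ppm. 320 scans (50 min). Ligand at 0.4 mM.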
# [9] = target: Amyloid-beta precursor protein (Homo sapiens) (UniProt P05067); experiment: Binding affinity to synthetic 15N,13C-labelled recombinant amyloid beta (1 to 42) (unknown origin) assessed as negative nuclear overhauser effect at 0.4 mM after 2.5 weeks by 2D NOESY method
# Method in brief: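 2D NOESY at 5 °C with 0.2 s mixing time. Synthetic Aβ1-42 in 50 mM sodium phosphate pH 7.4 with 10% D2O, ligand at 0.4 mM, recorded at 500 MHz.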
# [10] = target: Amyloid-beta precursor protein (Homo sapiens) (UniProt P05067); experiment: Inhibition of amyloid beta (1 to 42) (unknown origin) oligomerization assessed as remaining monomer level at compound/protein ratio of 1/1 after 12 hrs by capillary electrophoresis (reference value: 19%)
# Method in brief: (§2)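 Aβ1-42 pretreated in 0.16% NH4OH, lyophilized, then reconstituted at 100 μM in 20 mM phosphate pH 7.4 with 2.5% DMSO, compound/peptide 1/1. Species separated in fused silica capillary (50 μm ID) with 80 mM phosphate pH 7.4 background electrolyte, −20 kV, 25 °C. UV detection at 190 nm; profiles taken at 0 and 12 h.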
# [11] = target: Amyloid-beta precursor protein (Homo sapiens) (UniProt P05067); experiment: Binding affinity to amyloid beta (1 to 42) (unknown origin) by SPR analysis
# Method in brief: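 Aβ1-42 (0.05 μM in 10 mM sodium acetate pH 4.6) amine-coupled to an EDC/NHS-activated gold chip, then rinsed with 0.1% NH4OH to leave mainly monomer. Analytes in 150 mM PBS with 2% DMSO were injected at 12.5–200 μM for 1 min at 80 μL/min. DMSO solvent correction applied and the ethanolamine-blocked blank channel subtracted. Regeneration with 0.1% NH4OH.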
# [12] = target: Amyloid-beta precursor protein (Homo sapiens) (UniProt P05067); experiment: Inhibition of amyloid beta (1 to 42) (unknown origin) oligomerization assessed as formation of larger than dodecamers at compound/protein ratio of 1/1 at 12 hrs by capillary electrophoresis; method in brief: as §2
# SH-SY5Y [13] = experiment: Neuroprotective activity against amyloid beta (1 to 42)-induced toxicity in human SH-SY5Y cells assessed as cell viability at 0.25 to 5 uM after 24 hrs by MTS assay; assay type: functional, cell-based
# Method in brief: (§3)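 Aβ1-42 at 50 μM in sterile PBS pre-incubated 24 h at room temperature with 1, 5, 10 or 50 μM compound, then diluted 1:10 (5 μM Aβ final) onto SH-SY5Y cells. Cells seeded at 20 000/well in low-serum Optimem, 37 °C, 5% CO2, 24 h. Exposure a further 24 h in quadruplicate. MTS viability or LDH release read; assays repeated twice.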
# Plasma = experiment: Metabolic stability in 10% human plasma assessed as drug degradation at 1 uM after 24 hrs by HPLC analysis; assay type: ADME, cell-free
# Method in brief: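 Compounds taken from 40 μM DMSO stock to 1 μM in 10% human plasma/90% sterile PBS, held 24 h at 37 °C. Analysed by C18 HPLC with a 0–80% gradient (A: 0.1% TFA in water; B: 0.05% TFA in acetonitrile).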
# SH-SY5Y [14] = experiment: Neuroprotective activity against amyloid beta (1 to 42)-induced membrane damage in human SH-SY5Y cells at 0.1 to 5 uM after 24 hrs by LDH assay; assay type: functional, cell-based; method in brief: as §3
# Sequence of Amyloid-beta precursor protein (Homo sapiens) (P05067 whole entry): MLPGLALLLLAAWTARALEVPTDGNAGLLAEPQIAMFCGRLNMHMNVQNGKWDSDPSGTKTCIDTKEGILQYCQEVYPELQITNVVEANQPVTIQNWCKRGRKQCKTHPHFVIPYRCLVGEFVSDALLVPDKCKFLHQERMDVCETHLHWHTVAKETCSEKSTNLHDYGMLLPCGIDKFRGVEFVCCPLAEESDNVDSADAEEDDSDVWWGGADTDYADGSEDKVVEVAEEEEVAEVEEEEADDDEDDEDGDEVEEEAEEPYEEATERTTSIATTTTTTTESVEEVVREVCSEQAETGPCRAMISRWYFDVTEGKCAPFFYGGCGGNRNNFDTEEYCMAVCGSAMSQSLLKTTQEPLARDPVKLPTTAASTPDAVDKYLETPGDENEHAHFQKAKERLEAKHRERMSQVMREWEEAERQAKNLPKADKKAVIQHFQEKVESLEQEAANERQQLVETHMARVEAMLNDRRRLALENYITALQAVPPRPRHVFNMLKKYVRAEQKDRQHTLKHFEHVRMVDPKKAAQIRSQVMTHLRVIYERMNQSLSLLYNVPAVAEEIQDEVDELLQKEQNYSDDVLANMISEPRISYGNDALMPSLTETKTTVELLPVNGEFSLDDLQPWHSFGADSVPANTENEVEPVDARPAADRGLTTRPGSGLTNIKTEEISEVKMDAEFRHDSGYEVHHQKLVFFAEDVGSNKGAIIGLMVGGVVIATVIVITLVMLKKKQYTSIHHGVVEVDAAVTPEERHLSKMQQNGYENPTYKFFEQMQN
SMILES,inhibition [1],Activity [2] [%],Activity [3] [%],inhibition [4] [%],inhibition ([1]; concentration not given here) [%],inhibition [3],Activity [5] [%],inhibition [6] [%],Activity [7],Activity [8],Activity [9],Activity [10] [%],Activity [11],inhibition [12],Activity (SH-SY5Y [13]),inhibition [2],Stability (Plasma),Activity (SH-SY5Y [14])
COc1ccc(NC(C)=O)cc1C(=O)NNC(=O)[C@@H](NC(=O)CCOC[C@H]1OC(OCCCNC(=O)[C@@H](NC(=O)[C@H](C)NC(=O)OC(C)(C)C)C(C)C)[C@H](O)[C@@H](O)[C@@H]1O)C(C)C (stereo partly drawn),inactive,138,379,41,–,–,–,–,–,–,–,–,–,–,–,–,–,–
COc1ccc(NC(C)=O)cc1C(=O)NNC(=O)[C@H](CCCCN)NC(=O)CCOC[C@H]1OC(OCCCNC(=O)[C@@H](NC(=O)[C@H](C)NC(=O)OC(C)(C)C)C(C)C)[C@H](O)[C@@H](O)[C@@H]1O (stereo partly drawn),–,154,–,84,26,Active,–,–,–,–,–,–,–,–,–,–,–,–
COc1ccc(NC(C)=O)cc1C(=O)NNC(=O)[C@H](CCCCN)NC(=O)CCOC[C@H]1O[C@@H](OCCCNC(=O)[C@@H](NC(=O)[C@H](C)N)C(C)C)[C@H](O)[C@@H](O)[C@@H]1O,–,165,–,90,34,Active,129,16,Active,Active,Active,52,Dose-dependent effect,Active,–,–,–,–
COC(=O)[C@H](CC(C)C)NC(=O)[C@@H](NC(=O)CCOC[C@H]1O[C@@H](OCCCNC(=O)[C@@H](NC(=O)[C@H](C)N)C(C)C)[C@H](O)[C@@H](O)[C@@H]1O)C(C)C (H-AV[X1]VL-OMe),inactive,–,280,56,–,–,–,–,–,–,–,–,Dose-dependent effect,–,Active,inactive,Unstable,Active
